From ChEMBL document CHEMBL1125497, “Synthesis and anticonvulsant activity of enaminones” (J Med Chem, 1992)

What was measured:
[1] = Antiepileptic activity in male CF1 mice 30 min after administration measured in subcutaneous pentylenetetrazole (scMet) test at a dose of 100 mg/kg (no. of animals treated /protected); activity value is 0/1; type: functional, Mus musculus
[2] = Antiepileptic activity in male CF1 mice 4 hr after administration measured in maximum electroshock seizure(MES) test at a dose of 100 mg/kg (no. of animals treated /protected); activity value is 0/3; type: functional, Mus musculus
[3] = Antiepileptic activity in male CF1 mice 30 min after administration measured in maximum electroshock seizure(MES) test at a dose of 100 mg/kg (no. of animals treated /protected); activity value is 2/3; type: functional, Mus musculus
[4] = Antiepileptic activity in male CF1 mice 30 min after administration measured in neurological toxicity (Tox) test at a dose of 100 mg/kg (no. of animals treated /protected); activity value is 0/8; type: functional, Mus musculus
[5] = Antiepileptic activity in male CF1 mice 4 hr after administration measured in neurological toxicity (Tox) test at a dose of 100 mg/kg (no. of animals treated /protected); activity value is 0/4; type: functional, Mus musculus
[6] = Antiepileptic activity in male CF1 mice 4 hr after administration measured in subcutaneous pentylenetetrazole (scMet) test at a dose of 100 mg/kg; activity value is 0/1; type: functional, Mus musculus
[7] = Dose at which anticonvulsant activity was observed in mice; type: functional, Mus musculus
[8] = Antiepileptic activity in male CF1 mice 30 min after administration measured in subcutaneous pentylenetetrazole (scMet) test at a dose of 300 mg/kg (no. of animals treated /protected); activity value is 0/1; type: functional, Mus musculus
[9] = Antiepileptic activity in male CF1 mice 4 hr after administration measured in maximum electroshock seizure(MES) test at a dose of 300 mg/kg (no. of animals treated /protected); activity value is 0/1; type: functional, Mus musculus
[10] = Antiepileptic activity in male CF1 mice 30 min after administration measured in maximum electroshock seizure(MES) test at a dose of 100 mg/kg (no. of animals treated /protected); activity value is 1/3; type: functional, Mus musculus
[11] = Antiepileptic activity in male CF1 mice 30 min after administration measured in maximum electroshock seizure(MES) test at a dose of 300 mg/kg (no. of animals treated /protected); activity value is 1/1; type: functional, Mus musculus
[12] = Antiepileptic activity in male CF1 mice 4 hr after administration measured in neurological toxicity (Tox) test at a dose of 300 mg/kg (no. of animals treated /protected); activity value is 0/2; type: functional, Mus musculus
[13] = Antiepileptic activity in male CF1 mice 4 hr after administration measured in subcutaneous pentylenetetrazole (scMet) test at a dose of 100 mg/kg (no. of animals treated /protected); activity value is 0/1; type: functional, Mus musculus
[14] = Antiepileptic activity in male CF1 mice 4 hr after administration measured in subcutaneous pentylenetetrazole (scMet) test at a dose of 300 mg/kg (no. of animals treated /protected); activity value is 0/1; type: functional, Mus musculus
[15] = Antiepileptic activity in male CF1 mice 30 min after administration measured in neurological toxicity (Tox) test at a dose of 300 mg/kg (no. of animals treated /protected); activity value is 1/4; type: functional, Mus musculus
[16] = Antiepileptic activity in male CF1 mice 30 min after administration measured in maximum electroshock seizure(MES) test at a dose of 300 mg/kg (no. of animals treated /protected); activity value is 0/1; type: functional, Mus musculus
[17] = Antiepileptic activity in male CF1 mice 4 hr after administration measured in maximum electroshock seizure(MES) test at a dose of 300 mg/kg (no. of animals treated /protected); activity value is 1/1; type: functional, Mus musculus
[18] = Antiepileptic activity in male CF1 mice 30 min after administration measured in neurological toxicity (Tox) test at a dose of 300 mg/kg (no. of animals treated /protected); activity value is 0/4; type: functional, Mus musculus
[19] = Dose elevating electroshock induced seizure by 20% in CF1 mice after ip administration.; type: functional, Mus musculus
Method in brief: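 In CF1 male mice (ca. 24–34 g), compound was given ip in 0.5% methylcellulose. The current giving hind limb extension in 50% of mice was found by the up-and-down method, with 15–25 mice per group and a vehicle control group run with each experimental group. At least three doses were tested. The dose raising threshold current by 20% was taken from a plot of dose against % threshold increase.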

[20] = Dose protecting 50% of the mice from tonic hind limb extension at the time of […] after ip administration.; type: functional; conditions: Mus musculus, Hindlimb
Method in brief: (§1)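 Phase II quantification in CF1 male mice (ca. 24–34 g), dosing ip or po in 0.5% methylcellulose suspension. ED50 is protection from tonic hind limb extension in MES. TD50 is rotorod neurotoxicity. Both were read at time of peak effect and derived by Litchfield–Wilcoxon with 95% confidence limits.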

[21] = Dose showing neurotoxicity in 50% of the at the time of peak neurotoxic effect in CF1 MICE after ip administration.; type: toxicity, organism-based; conditions: CF1, mouse, in vivo
Method in brief: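 CF1 male mice (ca. 24–34 g), dosed ip in 0.5% methylcellulose suspension. Neurotoxicity measured by the rotorod test at the time of peak neurotoxic effect. TD50 and confidence limits by the Litchfield-Wilcoxon method.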

[22] = Time of peak anticonvulsant effect in CF1 MICE after ip administration.; type: functional, Mus musculus
Method in brief: (§2)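 Male CF1 mice (ca. 24–34 g), compound in 0.5% methylcellulose suspension given ip or po; time (h) at which MES protection (against tonic hind limb extension) peaked was recorded and used for ED50 determination.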

[23] = Time of peak neurotoxic effect in CF1 MICE after ip administration.; type: ADME, organism-based; conditions: mouse, in vivo
Method in brief: (§3)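 Male CF1 mice (ca. 24–34 g), compound ip in 0.5% methylcellulose suspension; neurological deficit assessed by rotorod test, time (h) of peak neurotoxic effect recorded for TD50 determination.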

[24] = tested on: Rattus norvegicus; test: Average seizure score for the rat cornea 0.5 hr after intraperitoneal administration of 15 mg/Kg of compound; type: functional
Method in brief: (§4)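 Sprague-Dawley rats (85–95 g initial weight) kindled by corneal stimulation (4 s, 8 mA) twice daily for 5 to 6 days, then once daily until 10 consecutive stage 5 seizures. Butacaine sulfate 1% applied to the cornea as a topical anaesthetic. After a vehicle shock and a 2-day shock-free period, drug given ip, then a single shock at the time of peak effect. Scored on the modified Racine scale (0–5).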

[25] = tested on: Rattus norvegicus; test: Average seizure score for the rat cornea 0.5 hr after intraperitoneal administration of 20 mg/Kg of compound; type: functional; method in brief: as §4
[26] = tested on: Rattus norvegicus; test: Average seizure score for the rat cornea 0.5 hr after intraperitoneal administration of 0 mg/Kg of compound; type: functional; method in brief: as §4
[27] = tested on: Rattus norvegicus; test: Average seizure score for the rat cornea 0.5 hr after intraperitoneal administration of 30 mg/Kg of compound; type: functional; method in brief: as §4
[28] = tested on: Rattus norvegicus; test: Intraperitoneal dose (0 mg/Kg) reducing rat corneal kindling 0.5 hr after administration.; type: functional; method in brief: as §4
[29] = tested on: Rattus norvegicus; test: Intraperitoneal dose (15 mg/Kg) reducing rat corneal kindling 0.5 hr after administration.; type: functional; method in brief: as §4
[30] = tested on: Rattus norvegicus; test: Intraperitoneal dose (20 mg/Kg) reducing rat corneal kindling 0.5 hr after administration.; type: functional; method in brief: as §4
[31] = tested on: Rattus norvegicus; test: Intraperitoneal dose (25 mg/Kg) reducing rat corneal kindling 0.5 hr after administration.; type: functional; method in brief: as §4
[32] = tested on: Rattus norvegicus; test: Intraperitoneal dose (30 mg/Kg) reducing rat corneal kindling 0.5 hr after administration.; type: functional; method in brief: as §4
[33] = Dose protecting 50% of the mice from tonic hind limb extension at the time of peak convulsant effect after po administration.; type: functional; conditions: Mus musculus, Hindlimb; method in brief: as §1
[34] = Antiepileptic activity in male CF1 mice 30 min after administration measured in subcutaneous pentylenetetrazole (scMet) test at a dose of 100 mg/kg (no. of animals treated /protected) activity value is 0/1; type: functional, Mus musculus
[35] = Time of peak anticonvulsant effect in CF1 MICE after po administration.; type: functional, Mus musculus; method in brief: as §2
[36] = Protective index was measured as TD50/MES ED50 in mice on ip administration; type: ADME, organism-based; conditions: mouse, in vivo, read-out: PI
Method in brief: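 Male CF1 mice (ca. 24–34 g), compound given ip as 0.5% methylcellulose suspension. MES ED50 = dose protecting 50% from tonic hind limb extension; TD50 = median neurotoxic dose by rotorod; both at time of peak effect, with confidence limits by Litchfield and Wilcoxon. PI = TD50/MES ED50.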

[37] = Time of peak anticonvulsant effect in CF1 mice; type: functional, Mus musculus; method in brief: as §2
[38] = Time of peak neurotoxic effect in CF1 mice; type: ADME; conditions: mouse, in vivo; method in brief: as §3
[39] = tested on: Rattus norvegicus; test: Dose reducing the seizure severity in rat cornea 0.5 hr after peroral administration.; type: functional; conditions: po
Method in brief: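 Sprague-Dawley rats (85–95 g initial) were kindled with 4 s, 8 mA corneal stimulations (butacaine anesthesia) to 10 consecutive stage 5 seizures. After a vehicle shock and a 2-day shock-free period, test drug was given ip or po and a single shock applied at time of peak effect. Seizures were scored on a modified Racine 0–5 scale. ED50 is the dose reducing severity by 50% (Litchfield–Wilcoxon).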

[40] = Oral dose producing neurotoxic effects in 50% of rats; type: ADME, organism-based; conditions: rat, in vivo
Method in brief: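 Phase VI screen in male Sprague-Dawley rats dosed orally. MES protection and rotorod toxicity were scored as animals responding over animals tested at 0.25, 0.5, 1, 2 and 4 h.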

SMILES: CCc1ccc(NC2=CC(=O)C(C(=O)OC)C(C)C2)cc1 (stereo unspecified)
- Activity [1]: 0
- Activity [2]: 0
- Activity [3]: 2
- Activity [4]: 0
- Activity [5]: 0
- Activity [6]: 0
- Dose [7]: <=100 mg kg-1

SMILES: COC(=O)C1C(O)=C/C(=N\CCc2ccccc2)CC1(C)C (stereo unspecified)
- Activity [8]: 0
- Activity [1]: 0
- Activity [2]: 0
- Activity [9]: 0
- Activity [10]: 1
- Activity [11]: 1
- Activity [4]: 0
- Activity [5]: 0
- Activity [12]: 0
- Activity [13]: 0
- Activity [14]: 0
- Dose [7]: <=100 mg kg-1
- Activity [15]: 1

SMILES: CC1CC(NCCc2ccccc2)=CC(=O)C1C(=O)NCCc1ccccc1 (stereo unspecified)
- Activity [8]: 0
- Activity [16]: 0
- Activity [17]: 1
- Activity [12]: 0
- Activity [14]: 0
- Dose [7]: >100 mg/kg
- Activity [18]: 0

SMILES: CCC1(c2ccccc2)C(=O)NC(=O)NC1=O [PHENOBARBITAL]
- Dose [19]: 3 mg/kg
- ED50 [20]: 18 mg/kg
- TD50 [21]: 92 mg/kg
- TPE [22]: 1
- TPE [23]: 1
- Average seizure score [24]: 2.7
- Average seizure score [25]: 1.7
- Average seizure score [26]: 5
- Average seizure score [27]: 1.3
- Reduction [28]: 0%
- Reduction [29]: 47%
- Reduction [30]: 68%
- Reduction [31]: 70%
- Reduction [32]: 74%

SMILES: CC1(C)CC(O)=C/C(=N\Cc2ccccc2)C1
- Dose [19]: 20 mg/kg
- ED50 [20]: 53 mg/kg
- ED50 [33]: 211 mg/kg
- Activity [8]: 0
- Activity [34]: 0
- Activity [2]: 0
- Activity [10]: 1
- Activity [11]: 1
- Activity [4]: 0
- TD50 [21]: 148 mg/kg
- TPE [22]: 0.5
- TPE [35]: 0.5
- TPE [23]: 0.25
- Activity [17]: 1
- Activity [5]: 0
- Activity [12]: 0
- Activity [6]: 0
- Activity [14]: 0
- Dose [7]: >100 mg/kg
- Activity [15]: 1
- selectivity ratio [36]: 2.8

SMILES: O=C1NC(=O)C(c2ccccc2)(c2ccccc2)N1 [PHENYTOIN]
- TPE [37]: 2
- TPE [38]: 2
- ED50 [39]: > 100 mg/kg
- TD50 [40]: > 3000 mg/kg
